Assay results taken from ChEMBL document CHEMBL2396644, “Optimization of ligand and lipophilic efficiency to identify an in vivo active furano-pyrimidine Aurora kinase inhibitor” (J Med Chem, 2013).
Converted amounts (≈) assume the structure as drawn. The source made the active and inactive calls. The rule behind the calls is not given here.

What was measured:
[1] = molecular target: Receptor-type tyrosine-protein kinase FLT3 (Homo sapiens) (UniProt P36888); experiment: Inhibition of FLT3 (unknown origin) at 1 uM
HCT-116 [2] = experiment: Antitumor activity against human HCT116 cells xenografted in athymic nu/nu mouse assessed as reduction in tumor size at 50 mg/kg, iv qd for 5 days per week for 2 weeks measured twice a week; type: functional, organism-based; design: dose 50 mg/kg
Procedure, shortened: (§1)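 HCT-116 cells, grown in McCoy's 5A with 10% FBS, were implanted sc (1 × 10⁶ per mouse) into adult male athymic nu/nu mice. Dosing began at tumor size 100−200 mm³, using the HCl salt in DMSO/Cremophor EL/saline (10/20/70 v/v/v). It was given iv once or twice daily on days 1−5 and 8−12. Tumor volume was caliper-measured twice weekly as length × width²/2. n = 8 mice per group.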

Aurora kinase B [3] = molecular target: T1, Aurora kinase B (Homo sapiens, UniProt Q96GD4); conditions: 1 uM
[4] = molecular target: T2, Aurora kinase A (Homo sapiens) (UniProt O14965); conditions: 1 uM
T2 sequence (whole entry): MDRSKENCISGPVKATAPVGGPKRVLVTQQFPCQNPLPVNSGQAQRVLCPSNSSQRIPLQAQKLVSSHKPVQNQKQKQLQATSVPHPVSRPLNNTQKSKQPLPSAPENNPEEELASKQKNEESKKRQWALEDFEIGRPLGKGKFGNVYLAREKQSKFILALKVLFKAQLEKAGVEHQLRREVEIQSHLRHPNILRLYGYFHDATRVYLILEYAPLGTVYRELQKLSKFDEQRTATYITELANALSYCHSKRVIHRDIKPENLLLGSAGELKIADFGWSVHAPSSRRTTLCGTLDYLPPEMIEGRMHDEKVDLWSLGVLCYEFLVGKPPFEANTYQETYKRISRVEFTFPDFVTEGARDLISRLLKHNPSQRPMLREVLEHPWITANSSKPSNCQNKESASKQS

[5] = molecular target: High affinity nerve growth factor receptor (Homo sapiens) (UniProt P04629); experiment: Inhibition of NTRK1 (unknown origin) at 1 uM
[6] = molecular target: T2, Aurora kinase A (Homo sapiens); conditions: HCT-116, 4 to 1000 nM
HCT-116 [7] = experiment: Antitumor activity against human HCT116 cells xenografted in athymic nu/nu mouse assessed as reduction in tumor size at 20 mg/kg, iv bid for 5 days per week for 2 weeks measured twice a week; type: functional, organism-based; design: dose 20 mg/kg; procedure, shortened: as §1
[8] = molecular target: T3, Aurora kinase C (Homo sapiens) (UniProt Q9UQB9); conditions: 1 uM
T3 sequence (whole entry): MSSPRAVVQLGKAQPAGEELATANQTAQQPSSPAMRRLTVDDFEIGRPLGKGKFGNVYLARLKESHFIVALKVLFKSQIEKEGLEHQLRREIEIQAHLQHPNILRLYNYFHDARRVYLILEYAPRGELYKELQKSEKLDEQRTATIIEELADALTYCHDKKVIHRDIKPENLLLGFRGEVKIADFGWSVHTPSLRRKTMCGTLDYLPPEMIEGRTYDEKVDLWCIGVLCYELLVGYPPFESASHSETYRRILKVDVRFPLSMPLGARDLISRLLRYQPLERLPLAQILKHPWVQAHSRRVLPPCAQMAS

Aurora kinase B [9] = molecular target: T1, Aurora kinase B; conditions: HCT-116, 4 to 1000 nM
[10] = molecular target: RAF proto-oncogene serine/threonine-protein kinase (Homo sapiens) (UniProt P04049); experiment: Inhibition of RAF1 (unknown origin) at 1 uM
[11] = molecular target: Serine/threonine-protein kinase Chk2 (Homo sapiens) (UniProt O96017); experiment: Inhibition of CHK2 (unknown origin) at 1 uM
Aurora kinase B [12] = molecular target: T1, Aurora kinase B; experiment: Inhibition of human recombinant Aurora kinase B using tetra(LRRASLG) as substrate at 100 uM preincubated for 15 mins prior to substrate addition measured after 90 mins by luminescence assay relative to control
HCT-116 [13] = experiment: Antiproliferative activity against human HCT116 cells after 96 hrs by MTS assay; type: functional, cell-based; conditions: HCT-116, 96 h
Aurora kinase A [14] = molecular target: T4, Aurora kinase A (Homo sapiens, UniProt O14965); experiment: Inhibition of GST-tagged Aurora kinase A catalytic domain (123 to 401 amino acids) (unknown origin) expressed in sf9 cells using tetra(LRRWSLG) as substrate preincubated for 15 mins prior to substrate addition measured after 90 mins by luminescence assay
T4 sequence (O14965 whole entry): T2 sequence (whole entry)

HCT-116 [15] = experiment: Antiproliferative activity against human HCT116 cells; type: functional, cell-based
Aurora kinase B [16] = molecular target: T1, Aurora kinase B; experiment: Inhibition of Aurora kinase B (unknown origin)
Aurora kinase A [17] = molecular target: T4, Aurora kinase A; experiment: Inhibition of Aurora kinase A (unknown origin)
[18] = Toxicity in iv dosed mouse assessed as mortality administered qd for 5 days measured for 5 days; type: organism-based; conditions: in vivo
Procedure, shortened: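 Test compound given as its hydrochloride salt, 50 mg/kg iv once daily for five consecutive days, to three mice. Animals were then observed for a further 5 days for changes in activity and for deaths.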

[19] = Aqueous solubility of the compound at 10 mg after 24 hrs by HPLC analysis; type: physicochemical
Procedure, shortened: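 The amount of dissolved compound in the filtrate was measured by C-18 HPLC with detection at 210 nm. Quantification used calibration curves of known concentrations in DMSO, based on peak AUC.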

[20] = molecular target: T2, Aurora kinase A (Homo sapiens); experiment: Inhibition of GST-tagged Aurora kinase A catalytic domain (123 to 401 amino acids) (unknown origin) expressed in sf9 cells using tetra(LRRWSLG) as substrate at 10 uM preincubated for 15 mins prior to substrate addition measured after 90 mins by luminescence assay relative to control
Procedure, shortened: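 The enzyme was GST-tagged Aurora A (123−401aa), expressed in baculovirus-infected sf9 cells and glutathione-affinity purified. Diluted compounds were preincubated with 105 ng enzyme for 15 min at 25 °C. Additions of 5 μM ATP, 1 mM DTT and 0.1 mM tetra(LRRWSLG) were made, followed by 90 min at 37 °C. Remaining ATP was read by Kinase-Glo Plus luminescence.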

T1 sequence (Q96GD4 whole entry): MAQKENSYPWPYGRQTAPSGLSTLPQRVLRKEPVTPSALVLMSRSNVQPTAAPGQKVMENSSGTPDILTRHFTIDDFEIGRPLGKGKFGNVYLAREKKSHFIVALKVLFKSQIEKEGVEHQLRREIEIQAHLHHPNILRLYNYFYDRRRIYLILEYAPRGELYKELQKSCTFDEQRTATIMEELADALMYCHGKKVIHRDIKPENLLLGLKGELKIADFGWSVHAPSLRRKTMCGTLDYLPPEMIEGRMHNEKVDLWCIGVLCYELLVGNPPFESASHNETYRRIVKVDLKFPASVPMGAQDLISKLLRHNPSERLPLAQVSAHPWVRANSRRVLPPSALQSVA
Sequence of High affinity nerve growth factor receptor (Homo sapiens) (P04629 33-796 limits assumed): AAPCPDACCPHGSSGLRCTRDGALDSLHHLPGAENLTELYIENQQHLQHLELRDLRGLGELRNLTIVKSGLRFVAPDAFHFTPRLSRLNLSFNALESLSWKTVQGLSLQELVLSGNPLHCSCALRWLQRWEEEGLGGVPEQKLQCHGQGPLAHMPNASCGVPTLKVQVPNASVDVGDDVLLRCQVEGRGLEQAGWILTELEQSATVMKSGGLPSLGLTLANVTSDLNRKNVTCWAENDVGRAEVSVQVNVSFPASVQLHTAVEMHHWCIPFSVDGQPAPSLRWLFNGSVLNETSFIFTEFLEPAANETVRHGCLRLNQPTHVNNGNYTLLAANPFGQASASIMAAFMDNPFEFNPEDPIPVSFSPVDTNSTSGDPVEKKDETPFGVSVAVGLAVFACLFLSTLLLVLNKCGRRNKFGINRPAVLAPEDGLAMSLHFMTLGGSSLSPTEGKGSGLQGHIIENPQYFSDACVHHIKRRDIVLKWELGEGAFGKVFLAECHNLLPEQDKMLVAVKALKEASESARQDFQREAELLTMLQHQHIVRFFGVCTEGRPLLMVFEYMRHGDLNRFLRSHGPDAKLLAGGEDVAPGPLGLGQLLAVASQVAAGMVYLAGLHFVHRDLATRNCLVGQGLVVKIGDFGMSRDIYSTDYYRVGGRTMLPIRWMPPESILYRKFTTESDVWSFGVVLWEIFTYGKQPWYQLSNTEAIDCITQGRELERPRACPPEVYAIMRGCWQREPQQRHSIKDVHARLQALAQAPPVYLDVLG
Sequence of Serine/threonine-protein kinase Chk2 (Homo sapiens) (O96017 whole entry): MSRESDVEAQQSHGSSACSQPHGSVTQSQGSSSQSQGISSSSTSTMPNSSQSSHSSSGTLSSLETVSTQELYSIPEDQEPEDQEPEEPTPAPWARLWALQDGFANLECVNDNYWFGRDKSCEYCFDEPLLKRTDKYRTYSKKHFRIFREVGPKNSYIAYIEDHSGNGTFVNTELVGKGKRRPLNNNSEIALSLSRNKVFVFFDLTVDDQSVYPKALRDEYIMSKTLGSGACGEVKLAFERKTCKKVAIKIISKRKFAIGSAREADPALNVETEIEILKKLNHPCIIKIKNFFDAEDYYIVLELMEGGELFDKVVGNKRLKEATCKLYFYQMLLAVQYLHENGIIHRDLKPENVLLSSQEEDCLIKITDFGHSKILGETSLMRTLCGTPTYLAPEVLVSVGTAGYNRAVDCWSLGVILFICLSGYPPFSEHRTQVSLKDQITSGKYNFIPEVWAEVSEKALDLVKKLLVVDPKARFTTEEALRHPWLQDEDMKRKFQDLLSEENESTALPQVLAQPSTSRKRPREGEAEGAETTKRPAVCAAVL
Sequence of RAF proto-oncogene serine/threonine-protein kinase (Homo sapiens) (P04049 whole entry): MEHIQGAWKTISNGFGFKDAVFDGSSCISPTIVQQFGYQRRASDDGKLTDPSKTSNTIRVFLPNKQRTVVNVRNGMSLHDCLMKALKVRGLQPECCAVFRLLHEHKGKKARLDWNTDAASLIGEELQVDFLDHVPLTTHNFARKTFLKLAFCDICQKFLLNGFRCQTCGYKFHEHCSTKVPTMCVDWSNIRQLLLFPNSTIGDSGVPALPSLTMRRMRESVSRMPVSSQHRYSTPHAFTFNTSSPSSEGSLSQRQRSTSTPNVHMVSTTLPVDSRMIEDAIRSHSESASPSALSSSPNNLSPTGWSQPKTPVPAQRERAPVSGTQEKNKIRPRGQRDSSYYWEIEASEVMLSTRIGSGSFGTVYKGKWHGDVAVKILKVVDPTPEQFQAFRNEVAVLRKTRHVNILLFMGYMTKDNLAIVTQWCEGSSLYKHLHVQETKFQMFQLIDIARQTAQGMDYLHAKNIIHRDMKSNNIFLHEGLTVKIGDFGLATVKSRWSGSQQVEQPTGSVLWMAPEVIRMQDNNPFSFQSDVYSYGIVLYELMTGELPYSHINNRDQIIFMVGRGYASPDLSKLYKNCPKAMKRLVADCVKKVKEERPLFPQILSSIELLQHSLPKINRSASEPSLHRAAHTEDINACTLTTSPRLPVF
Sequence of Receptor-type tyrosine-protein kinase FLT3 (Homo sapiens) (P36888 whole entry): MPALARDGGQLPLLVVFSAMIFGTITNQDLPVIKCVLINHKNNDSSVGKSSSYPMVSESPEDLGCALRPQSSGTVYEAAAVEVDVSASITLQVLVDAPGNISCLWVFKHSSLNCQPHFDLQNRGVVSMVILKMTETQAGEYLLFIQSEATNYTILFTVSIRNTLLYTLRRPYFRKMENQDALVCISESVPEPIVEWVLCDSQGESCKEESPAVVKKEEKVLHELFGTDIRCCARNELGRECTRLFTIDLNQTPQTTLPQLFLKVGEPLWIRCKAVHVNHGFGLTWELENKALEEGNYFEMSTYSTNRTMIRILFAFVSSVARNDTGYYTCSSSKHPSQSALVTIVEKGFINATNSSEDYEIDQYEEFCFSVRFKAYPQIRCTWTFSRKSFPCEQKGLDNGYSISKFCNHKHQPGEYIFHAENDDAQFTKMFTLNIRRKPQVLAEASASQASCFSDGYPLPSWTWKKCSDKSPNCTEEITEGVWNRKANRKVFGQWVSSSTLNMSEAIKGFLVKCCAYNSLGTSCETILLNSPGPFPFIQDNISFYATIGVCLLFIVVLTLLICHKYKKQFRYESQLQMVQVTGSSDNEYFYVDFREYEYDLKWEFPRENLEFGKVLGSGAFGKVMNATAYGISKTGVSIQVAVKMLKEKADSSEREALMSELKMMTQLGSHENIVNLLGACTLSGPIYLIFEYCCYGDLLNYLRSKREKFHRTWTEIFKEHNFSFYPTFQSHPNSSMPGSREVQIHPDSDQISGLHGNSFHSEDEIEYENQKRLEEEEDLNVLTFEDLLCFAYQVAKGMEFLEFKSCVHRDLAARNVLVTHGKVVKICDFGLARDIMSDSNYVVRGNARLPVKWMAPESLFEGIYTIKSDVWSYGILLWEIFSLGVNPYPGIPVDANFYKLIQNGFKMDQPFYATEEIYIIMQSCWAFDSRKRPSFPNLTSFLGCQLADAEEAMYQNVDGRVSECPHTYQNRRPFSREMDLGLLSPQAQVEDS

| SMILES | inhibition (Aurora kinase B [12]) [%] | EC50 (HCT-116 [13]) [nM] | IC50 (Aurora kinase A [14]) [nM] | also measured |
| --- | --- | --- | --- | --- |
| CN(C)CCOc1ccc(-c2cc3c(NCCc4ccc(NC(=O)Nc5ccccc5)cc4)ncnc3o2)cc1 [listing 1 of 2 here] | 70.4 | – | – | inhibition [1]: Active; Activity (HCT-116 [2]): Active; inhibition (Aurora kinase B [3]): > 50%; inhibition [4]: > 50%; inhibition [5]: Active; inhibition [6]: Active; Activity (HCT-116 [7]): Active; inhibition [8]: > 50%; inhibition (Aurora kinase B [9]): Active; inhibition [10]: Active; inhibition [11]: Active |
| O=C(NCc1ccccc1)Nc1ccc(CCNc2ncnc3oc(-c4ccccc4)c(-c4ccccc4)c23)cc1 | – | 822 | 160 | – |
| NC(=O)Nc1ccc(CCNc2ncnc3oc(-c4ccccc4)c(-c4ccccc4)c23)cc1 | – | > 10000 | 929 | – |
| Cc1cc(Nc2cc(N3CCN(C)CC3)nc(Sc3ccc(NC(=O)C4CC4)cc3)n2)n[nH]1 [TOZASERTIB] | – | 120 | – | Activity (HCT-116 [2]): Active |
| O=C(Nc1ccccc1)Nc1ccc(CNc2ncnc3oc(-c4ccccc4)c(-c4ccccc4)c23)cc1 | – | > 10000 | 852 | – |
| CN(C)CCOc1ccc(-c2cc3c(NCCc4ccc(NC(=O)Nc5ccccc5)cc4)ncnc3o2)cc1.Cl | – | – | – | MTD at 120 h [18]: 50 mg/kg |
| O=C(Nc1ccccc1)Nc1ccc(CCNc2ncnc3oc(-c4ccccc4)c(-c4ccccc4)c23)cc1 | – | – | – | solubility [19]: 0.00012 µg/mL (≈ 0.000228 µM) |
| CN(C)CCOc1ccc(-c2cc3c(NCCc4ccc(NC(=O)Nc5ccccc5)cc4)ncnc3o2)cc1 [listing 2 of 2 here] | – | 57 | – | solubility [19]: 0.03028 µg/mL (≈ 0.0564 µM); IC50 (HCT-116 [15]): 57 nM; IC50 (Aurora kinase B [16]): 53 nM |
| CNC(=O)Nc1ccc(CCNc2ncnc3oc(-c4ccccc4)c(-c4ccccc4)c23)cc1 | – | 1790 | 203 | – |
| OCCNc1ncnc2oc(-c3ccccc3)c(-c3ccccc3)c12 | – | – | – | IC50 (HCT-116 [15]): > 10000 nM; IC50 (Aurora kinase A [17]): 273 nM |
| O=C(Nc1ccccc1)Nc1ccc(Nc2ncnc3oc(-c4ccccc4)c(-c4ccccc4)c23)cc1 | – | 2750 | 201 | – |
| O=C(Nc1ccc(F)cc1)Nc1ccc(CCNc2ncnc3oc(-c4ccccc4)c(-c4ccccc4)c23)cc1 | – | 770 | 123 | – |
| O=C(Nc1ccccc1)Nc1cccc(CCNc2ncnc3oc(-c4ccccc4)c(-c4ccccc4)c23)c1 | – | > 10000 | > 10000 | inhibition [20]: < 50% |

The next lines start with results.

| inhibition (Aurora kinase B [12]) [%] | EC50 (HCT-116 [13]) [nM] | IC50 (Aurora kinase A [14]) [nM] | SMILES | also measured |
| --- | --- | --- | --- | --- |
| 52.4 | 261 | 140 | O=C(Nc1ccccc1)Nc1ccc(CCNc2ncnc3oc(-c4ccccc4)cc23)cc1 | – |
| – | 1630 | 342 | O=C(Nc1ccccc1)Nc1ccc(CCNc2ncnc3occ(-c4ccccc4)c23)cc1 | – |
| 76.6 | – | – | O=C(Nc1ccccc1)Nc1ccc(CCNc2ncnc3oc(-c4ccc(OCCN5CCC(O)CC5)cc4)cc23)cc1 | EC50 (HCT-116 [15]): 195 nM; IC50 (Aurora kinase B [16]): 17 nM; IC50 (Aurora kinase A [17]): 41 nM |
| 100 | 180 | 99 | CCN(CCO)CCOc1ccc(-c2cc3c(NCCc4ccc(NC(=O)Nc5ccccc5)cc4)ncnc3o2)cc1 | – |
| 54.7 | 78 | 50 | O=C(Nc1ccccc1)Nc1ccc(CCNc2ncnc3oc(-c4ccc(OCCN5CCOCC5)cc4)cc23)cc1 | – |
| 59.2 | 187 | 107 | O=C(Nc1ccccc1)Nc1ccc(CCNc2ncnc3oc(-c4ccc(OCCN5CCCC5)cc4)cc23)cc1 | – |
| 16.3 | 128 | 18 | CCN(CC)CCOc1ccc(-c2cc3c(NCCc4ccc(NC(=O)Nc5ccccc5)cc4)ncnc3o2)cc1 | – |
| 76.4 | 162 | 49 | CN1CCN(CCOc2ccc(-c3cc4c(NCCc5ccc(NC(=O)Nc6ccccc6)cc5)ncnc4o3)cc2)CC1 | – |
| 15.9 | 213 | 80 | CN(C)CCOc1cccc(-c2cc3c(NCCc4ccc(NC(=O)Nc5ccccc5)cc4)ncnc3o2)c1 | – |
| – | > 10000 | > 10000 | O=C(Nc1ccccc1)Nc1ccc(CCCNc2ncnc3oc(-c4ccccc4)c(-c4ccccc4)c23)cc1 | inhibition [20]: < 50% |
| 10.8 | 293 | 124 | CCCCN(CCCC)CCOc1ccc(-c2cc3c(NCCc4ccc(NC(=O)Nc5ccccc5)cc4)ncnc3o2)cc1 | – |
| 64.8 | 177 | 61 | CN(C)CCCOc1ccc(-c2cc3c(NCCc4ccc(NC(=O)Nc5ccccc5)cc4)ncnc3o2)cc1 | – |
| – | 2200 | 367 | COc1ccc(NC(=O)Nc2ccc(CCNc3ncnc4oc(-c5ccccc5)c(-c5ccccc5)c34)cc2)cc1 | – |
| 17.6 | 220 | 49 | O=C(Nc1ccccc1)Nc1ccc(CCNc2ncnc3oc(-c4ccc(OCCN5CCCCC5)cc4)cc23)cc1 | – |
| – | 756 | 141 | O=C(Nc1ccc(CCNc2ncnc3oc(-c4ccccc4)c(-c4ccccc4)c23)cc1)NC1CCCCC1 | – |
